pEC50, pKd: −log10 of the molar value. The source made the active and inactive calls. The calls are words filed in the database; no cut-off is given here.

The source of these data is ChEMBL document CHEMBL2346523, “Synthesis and in vitro and in vivo characterization of highly β1-selective β-adrenoceptor partial agonists” (J Med Chem, 2013).

Test [1] has as its target T1, Beta-1 adrenergic receptor (Homo sapiens, UniProt P08588). Nature of the test: Antagonist activity at human beta1 adrenoceptor expressed in CHOK1 cells assessed as inhibition of cimaterol-induced [3H]cAMP accumulation incubated for 15 mins prior to cimaterol induction measured after 5 hrs. It is filed as functional, cell-based, CHO-K1.
Test [2] deals with T2, Beta-3 adrenergic receptor (Homo sapiens, UniProt P13945). Nature of the test: Agonist activity at human beta3 adrenoceptor expressed in CHOK1 cells assessed as induction of [3H]cAMP accumulation at 10 uM after 5 hrs relative to isoprenaline. It is filed as functional, cell-based. To be noted: CHO-K1. In short, it runs like this: (§1)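 CHO-K1 cells stably expressing human β3 (790 fmol/mg protein) were grown to confluence and prelabelled 2 h with 2 μCi/mL 3H-adenine. Cells then had 15 min in 1 mM IBMX, followed by ligand for 5 h. The reaction was stopped with HCl, and 3H-cAMP was isolated on Dowex/alumina columns. Responses are % of 10 μM isoprenaline. Mean ± SEM of separate experiments.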
Target sequence in this assay (P13945 whole entry, looked up): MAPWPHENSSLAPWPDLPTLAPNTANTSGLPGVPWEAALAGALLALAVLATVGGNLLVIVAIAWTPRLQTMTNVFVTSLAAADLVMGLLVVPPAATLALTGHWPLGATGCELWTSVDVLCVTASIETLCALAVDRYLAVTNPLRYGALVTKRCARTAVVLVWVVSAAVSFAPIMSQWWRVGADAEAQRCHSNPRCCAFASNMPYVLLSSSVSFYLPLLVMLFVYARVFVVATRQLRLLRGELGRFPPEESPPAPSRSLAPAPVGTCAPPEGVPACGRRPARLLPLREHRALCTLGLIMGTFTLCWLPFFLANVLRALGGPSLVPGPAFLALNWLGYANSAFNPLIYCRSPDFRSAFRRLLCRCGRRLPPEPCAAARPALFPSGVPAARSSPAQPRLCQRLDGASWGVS

Test [3] addresses T3, Beta-2 adrenergic receptor (Homo sapiens, UniProt P07550). Nature of the test: Antagonist activity at human beta2 adrenoceptor expressed in CHOK1 cells assessed as inhibition of cimaterol-induced [3H]cAMP accumulation incubated for 15 mins prior to cimaterol induction measured after 5 hrs. It is filed as functional, cell-based, CHO-K1. To be noted: for Kd: read-out: pKd (converted).
Target sequence in this assay (P07550 whole entry): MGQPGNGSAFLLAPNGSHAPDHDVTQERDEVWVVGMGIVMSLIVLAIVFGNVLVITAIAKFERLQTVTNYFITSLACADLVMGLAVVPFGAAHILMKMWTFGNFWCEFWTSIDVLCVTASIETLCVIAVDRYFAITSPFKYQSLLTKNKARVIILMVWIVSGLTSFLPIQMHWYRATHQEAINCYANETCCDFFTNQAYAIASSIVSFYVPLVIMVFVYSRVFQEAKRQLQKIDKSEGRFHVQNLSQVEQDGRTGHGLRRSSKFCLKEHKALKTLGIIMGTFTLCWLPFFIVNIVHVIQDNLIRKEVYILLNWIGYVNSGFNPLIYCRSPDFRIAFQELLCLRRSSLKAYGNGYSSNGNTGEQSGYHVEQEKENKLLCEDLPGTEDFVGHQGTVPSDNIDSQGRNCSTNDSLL

In test [4] the target is T3, Beta-2 adrenergic receptor. Nature of the test: Displacement of [3H]-CGP12177 from human beta2 adrenoceptor expressed in CHOK1 cells after 2 hrs by scintillation counting analysis. It is filed as cell-based, CHO-K1. To be noted: for inhibition: CHO-K1.
In test [5] the target is T1, Beta-1 adrenergic receptor. Briefly: Partial agonist activity at human beta1 adrenoceptor expressed in CHOK1 cells assessed as induction of [3H]cAMP accumulation after 5 hrs. It is filed as functional, cell-based, CHO-K1.
The target of test [6] is T2, Beta-3 adrenergic receptor. Briefly: Antagonist activity at human beta3 adrenoceptor expressed in CHOK1 cells assessed as inhibition of cimaterol-induced [3H]cAMP accumulation incubated for 15 mins prior to cimaterol induction measured after 5 hrs. It is filed as functional, cell-based, CHO-K1. To be noted: for Kd: read-out: pKd (converted); for pKd: read-out: Kd. A digest of the protocol: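 3H-cAMP accumulation in CHO-K1 cells stably expressing human β1, β2 or β3 adrenoceptors, prelabelled with 3H-adenine. Log KD was taken from the dose ratio shift, or by the Stephenson partial-agonist method when partial agonism was seen. Triplicates, on the same cell passage.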
Target sequence in this assay (P13945 whole entry): as the sequence (P13945 whole entry, looked up) above

A further test has as its system CHO-K1. Briefly: Selectivity ratio of Kd for human beta1 adrenoceptor expressed in CHOK1 cells by radioligand displacement assay to Kd for human beta2 adrenoceptor expressed in CHOK1 cells by radioligand displacement assay. It is filed as cell-based. In short, it runs like this:
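Whole-cell 3H-CGP 12177 binding (0.73 nM) in confluent CHO-K1 cells expressing human β1 or β2, 2 h at 37 °C. Cells were washed with cold PBS and counted by scintillation. Nonspecific binding was defined with 10 μM propranolol. IC50 came from a one-site fit, converted to KD; […] KD ratio. Triplicate points.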

The subject of test [7] is Rattus norvegicus. Briefly: Partial agonist activity at beta1 adrenoceptor in conscious free moving Sprague-Dawley rat model assessed as inhibition of heart rate responses at 2 mg/kg, iv administered as bolus followed by 1 mg/kg/hr, iv administered as 90 mins infusion measured for 0.5 hrs to 25 hrs relative to 40 to 120 ng/kg of isoprenaline. It is filed as functional, organism-based. In short, it runs like this: (§2)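 Conscious, unrestrained adult male Sprague–Dawley rats (300–350 g) with an implanted Doppler probe, an aortic catheter for blood pressure and heart rate, and a jugular catheter for dosing; studied 24 h after catheterisation. Atropine methyl nitrate 1 mg/kg/h was infused throughout. Isoprenaline 3 min infusions (12, 40, 120 ng/kg/min) were given before and from 30 min after saline or HCl salt iv bolus plus infusion. Response = third-minute value minus pre-infusion steady state; hindquarters conductance derived from BP and Doppler shift; n = 4.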

The test system of test [8] is Rattus norvegicus. Briefly: Agonist activity at beta2 adrenoceptor in conscious free moving Sprague-Dawley rat model assessed as effect on hindquarters response at 2 mg/kg, iv administered as bolus dose followed by 1 mg/kg/hr, iv administered as 90 mins infusion measured for 0.5 hrs to 25 hrs. It is filed as functional, organism-based. In short, it runs like this: as §2

The target in test [9] is T2, Beta-3 adrenergic receptor. Briefly: Agonist activity at human beta3 adrenoceptor expressed in CHOK1 cells assessed as induction of [3H]cAMP accumulation at 100 uM after 5 hrs relative to isoprenaline. Type of test: functional, cell-based. To be noted: CHO-K1. In short, it runs like this:
as §1
Target sequence in this assay (P13945 whole entry, looked up): as above

Test [10] addresses T1, Beta-1 adrenergic receptor. Nature of the test: Displacement of [3H]-CGP12177 from human beta1 adrenoceptor expressed in CHOK1 cells after 2 hrs by scintillation counting analysis. It is filed as cell-based, CHO-K1.
Test [11] deals with T2, Beta-3 adrenergic receptor. Nature of the test: Agonist activity at human beta3 adrenoceptor expressed in CHOK1 cells assessed as induction of [3H]cAMP accumulation after 5 hrs relative to isoprenaline. Type of test: functional, cell-based. To be noted: CHO-K1.
Target sequence in this assay (P13945 whole entry, looked up): as above
In test [12] the test system is Rattus norvegicus. Nature of the test: Partial agonist activity at beta1 adrenoceptor in conscious free moving Sprague-Dawley rat model assessed as increase in heart rate at 2 mg/kg, iv bolus followed by 1 mg/kg/hr, iv infusion for 90 mins measured for 0.5 hrs to 25 hrs relative to 120 ng/kg of isoprenaline. Type of test: functional. In short, it runs like this:
as §2

T1 sequence (P08588 whole entry): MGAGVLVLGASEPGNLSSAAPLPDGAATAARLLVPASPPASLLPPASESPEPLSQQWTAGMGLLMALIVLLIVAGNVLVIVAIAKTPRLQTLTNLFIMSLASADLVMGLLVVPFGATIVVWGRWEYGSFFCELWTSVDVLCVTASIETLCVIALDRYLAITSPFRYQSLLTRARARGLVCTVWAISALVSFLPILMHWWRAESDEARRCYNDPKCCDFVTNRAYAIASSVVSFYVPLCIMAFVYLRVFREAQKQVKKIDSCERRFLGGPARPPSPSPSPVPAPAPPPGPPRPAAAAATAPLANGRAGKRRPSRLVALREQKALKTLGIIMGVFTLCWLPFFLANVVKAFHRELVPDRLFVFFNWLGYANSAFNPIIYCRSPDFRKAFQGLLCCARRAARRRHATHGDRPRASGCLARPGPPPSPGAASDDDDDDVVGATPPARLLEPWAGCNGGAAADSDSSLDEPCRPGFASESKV

On to `O=C(NCCNCC(O)COc1ccc(OCCOCCc2ccc(F)cc2)cc1)Nc1ccc(O)cc1` (centres undefined), for which the values for the pKd in test [1] and in test [4] were 9.00 and 5.91, respectively. The Activity in test [2] turned out to be 7.9%. Besides, the Kd in test [3] is 0.891 µM; in test [6] it was 2.63 µM. Besides, the pEC50 in test [5] was 8.64. In the test with CHO-K1, the Selectivity ratio amounted to 389.
Regarding `N#Cc1cc(OCCOCC2CC2)ccc1OCC(O)CNCCNC(=O)Nc1ccc(O)cc1` (centres undefined) [LK-204545], the Activity in test [2] was found to be 8.6%. The Kd in test [3] was 2.88 µM. In addition, the figures for the pKd in test [4] and in test [6] were 5.29 and less than 5.00, respectively.
For `O=C(NCCNCC(O)COc1ccc(OCCOCC2CC2)cc1)Nc1ccc(O)cc1` (centres undefined) [listing 1 of 2 here], in the test with Rattus norvegicus [7], the inhibition result is “Active”. Further, the outcome in the test with Rattus norvegicus [8] was inactive. In addition, the Activity in test [2] came to 12.5%. Also, the inhibition entry in [4] is “inactive”.
Consider `O=C(NCCNCC(O)COc1ccc(OCCOC2CCCC2)cc1)Nc1ccccc1C(F)(F)F` (centres undefined), for which the Selectivity ratio in the test with CHO-K1 came out at 13.
The same measure, in the same setting: to `O=C(NCCNCC(O)COc1ccc(OCCOC2CCCC2)cc1)Nc1cccc(F)c1` (centres undefined) belongs 43; to `O=C(NCCNCC(O)COc1ccc(OCCOC2CCCC2)cc1)Nc1cccc(O)c1` (centres undefined), 110.
Regarding `O=C(NCCNCC(O)COc1ccc(OCCOC2CCCC2)cc1)Nc1ccc(F)cc1` (centres undefined), in the test on CHO-K1, the Selectivity ratio worked out at 60.
As to `O=C(NCCNCC(O)COc1ccc(O)cc1)N1CCOCC1` (centres undefined), the Activity in test [9] amounted to 38.3%.
As to `Cc1cccc(NC(=O)NCCNCC(O)COc2ccc(OCCOC3CCCC3)cc2)c1` (centres undefined), in the test with CHO-K1, the Selectivity ratio stood at 96.
As to `O=C(NCCNCC(O)COc1ccc(OCCOC2CCCC2)cc1)Nc1ccc(O)cc1` (centres undefined), the pKd was 8.55 in [1], less than 5.00 in test [6] and 8.13 in test [10]. Besides, the Activity in test [2] was found to be 4%. The Kd in [3] was 1.45 µM. For the same molecule, the pEC50 in test [5] is 8.44. The Selectivity ratio with CHO-K1 came to 478.
As to `O=C(NCCNCC(O)COc1ccc(OCCOC2CCCC2)cc1)Nc1ccccc1F` (centres undefined), the Selectivity ratio in the test with CHO-K1 was found to be 76.
In the case of `COc1ccc(NC(=O)NCCNCC(O)COc2ccc(OCCOC3CCCC3)cc2)cc1` (centres undefined), in the test on CHO-K1, the Selectivity ratio was found to be 87.
Consider `O=C(NCCNCC(O)COc1ccc(OCCOC2CCCC2)cc1)Nc1ccc(C(F)(F)F)cc1` (centres undefined), for which, in the test with CHO-K1, the Selectivity ratio is 87.
`O=C(NCCNCC(O)COc1ccc(OCCOC2CCCC2)cc1)Nc1ccccc1` (centres undefined): the pKd is 8.46 in test [1], 5.58 in test [4], less than 5.00 in [6] and 7.91 in test [10]. Moreover, the Activity in test [2] amounted to 4%. Also, in test [3], the Kd is 1.2 µM. Further, the pEC50 in test [5] was 8.35. Further, the Selectivity ratio with CHO-K1 turned out to be 213.
`COc1ccccc1NC(=O)NCCNCC(O)COc1ccc(OCCOC2CCCC2)cc1` (centres undefined): the Selectivity ratio in the test on CHO-K1 is 12.
Still for that read-out and setting: in the case of `O=C(NCCNCC(O)COc1ccc(OCCOC2CCCC2)cc1)Nc1ccc(Cl)cc1` (centres undefined) it was 110.
In the case of `CCOCCOc1ccc(OCC(O)CNCCNC(=O)Nc2ccc(O)cc2)cc1` (centres undefined), the pKd in [1] is 7.57; in test [3] (read-out: Kd) it was less than 5.00; in test [6], less than 5.00; in [10] it was 7.04. In addition, the Activity in test [2] is 1.3%. In addition, in test [4], the inhibition entry was “inactive”. Further, in test [5], the pEC50 is 7.64.
On to `O=C(NCCNCC(O)COc1ccc(OCCOC2CCCC2)cc1)Nc1cccc(C(F)(F)F)c1` (centres undefined), for which, in the test on CHO-K1, the Selectivity ratio is 81.
Same read-out and setting: in the case of `Cc1ccccc1NC(=O)NCCNCC(O)COc1ccc(OCCOC2CCCC2)cc1` (centres undefined) it was 11.
For `CC(C)NCC(O)c1ccc(N)c(C#N)c1` (centres undefined), in [11], the Activity is 89.6%.
As to `Cl.O=C(NCCNCC(O)COc1ccc(OCCOCC2CC2)cc1)Nc1ccc(O)cc1` (centres undefined), the Activity in the test on Rattus norvegicus [12] amounted to 44%.
Regarding `O=C(NCCNCC(O)COc1ccc(OCCOCC2CC2)cc1)Nc1ccc(O)cc1` (centres undefined) [listing 2 of 2 here], the pKd was 7.75 in test [1], less than 5.00 in [6] and 7.49 in test [10]. The Kd in [3] was 7.08 µM. Moreover, in test [5], the pEC50 was 8.01.
For the molecule `O=C(NCCNCC(O)COc1ccc(OCCOC2CCCC2)cc1)Nc1cccc(Cl)c1` (centres undefined), the pKd in [1] was 8.83; in test [4], 5.69; in [10] it was 8.21. For the same molecule, the Activity in test [2] worked out at 2%. Moreover, the Kd in [3] was 0.794 µM; in test [6], 6.03 µM. Moreover, the pEC50 in [5] is 8.52. The Selectivity ratio in the test on CHO-K1 was found to be 331.
Turning to `O=C(NCCNCC(O)COc1ccc(OCCOC2CCCC2)cc1)Nc1ccccc1Br` (centres undefined), the Selectivity ratio in the test with CHO-K1 turned out to be 10.
On to `COc1cccc(NC(=O)NCCNCC(O)COc2ccc(OCCOC3CCCC3)cc2)c1` (centres undefined), for which the Selectivity ratio with CHO-K1 turned out to be 51.
On to `N#Cc1ccccc1OCC(O)CNCCNC(=O)Nc1ccccc1` (centres undefined), for which the Activity in [2] came to 11.7%.
Regarding `O=C(NCCNCC(O)COc1ccc(OCCOC2CCCC2)cc1)Nc1ccc(Br)cc1` (centres undefined), the Selectivity ratio in the test with CHO-K1 came out at 81.
